Screening data deposited in PubChem by The Scripps Research Institute Molecular Screening Center.
Hits are enriched below; roughly 1.9% of the tested compounds scored in any of these assays.
LEDGF integ inh: blocks HIV-1 LEDGF/p75-dependent DNA integration; AID 743269; 0.64% of 370,000 active; inhibition, % at 3.7 µM; TR-FRET IN-LEDGF/p75 DNA integration, Eu/Cy5;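 active = inhibition above the screen-wide mean plus 3 SD, cut at about 13% in these data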;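 also: signal is the Cy5 over europium emission ratio at 671 and 618 nm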
TDP2 absorb: blocks human TDP2 phosphodiesterase activity | O95551 | recombinant TDP2, T5PNP hydrolysis, p-nitrophenol absorbance 415 nm | inhibition, % at 12.8 µM | 0.34% of 370,000 active;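 active = inhibition above the mean of all tested compounds plus 3 SD, set per campaign, cut at about 25% in these data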
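Incubation: 2 h at 37 °C; Test system: recombinant human TDP2; Quantity: enzyme 120 nM; Read-out basis: percent inhibition; Medium: 50 mM Tris-HCl pH 7.5 with Mg2+, KCl, DTT, BSA; Repeats: single replicate; Compound: 12.8 µM single point, 1% DMSO; Signal: epi absorbance; Reagent: 5 mM T5PNP chromogenic substrate; Benchmarks: no-enzyme high, DMSO-plus-enzyme low.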
UHRF1 binding: blocks human UHRF1 binding to methylated DNA; Q96T88; UHRF1 binding to methylated oligo, TR-FRET; inhibition, % at 4.4 µM; 0.75% of 370,000 active; AID 687016; in the data active = inhibition above about 21%;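 also: UHRF1 SRA domain binding a hemimethylated CpG hairpin DNA probe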
Rin1 Abl inh: blocks binding of human Rin1 to Abl; inhibition, % at 7.35 µM; P00519+Q13671; 0.4% of 360,000 active; TR-FRET Rin1/Abl binding, biochemical; in the data active = inhibition above about 5%, passing the limit was not always enough
Target sequence (P00519 whole entry, looked up): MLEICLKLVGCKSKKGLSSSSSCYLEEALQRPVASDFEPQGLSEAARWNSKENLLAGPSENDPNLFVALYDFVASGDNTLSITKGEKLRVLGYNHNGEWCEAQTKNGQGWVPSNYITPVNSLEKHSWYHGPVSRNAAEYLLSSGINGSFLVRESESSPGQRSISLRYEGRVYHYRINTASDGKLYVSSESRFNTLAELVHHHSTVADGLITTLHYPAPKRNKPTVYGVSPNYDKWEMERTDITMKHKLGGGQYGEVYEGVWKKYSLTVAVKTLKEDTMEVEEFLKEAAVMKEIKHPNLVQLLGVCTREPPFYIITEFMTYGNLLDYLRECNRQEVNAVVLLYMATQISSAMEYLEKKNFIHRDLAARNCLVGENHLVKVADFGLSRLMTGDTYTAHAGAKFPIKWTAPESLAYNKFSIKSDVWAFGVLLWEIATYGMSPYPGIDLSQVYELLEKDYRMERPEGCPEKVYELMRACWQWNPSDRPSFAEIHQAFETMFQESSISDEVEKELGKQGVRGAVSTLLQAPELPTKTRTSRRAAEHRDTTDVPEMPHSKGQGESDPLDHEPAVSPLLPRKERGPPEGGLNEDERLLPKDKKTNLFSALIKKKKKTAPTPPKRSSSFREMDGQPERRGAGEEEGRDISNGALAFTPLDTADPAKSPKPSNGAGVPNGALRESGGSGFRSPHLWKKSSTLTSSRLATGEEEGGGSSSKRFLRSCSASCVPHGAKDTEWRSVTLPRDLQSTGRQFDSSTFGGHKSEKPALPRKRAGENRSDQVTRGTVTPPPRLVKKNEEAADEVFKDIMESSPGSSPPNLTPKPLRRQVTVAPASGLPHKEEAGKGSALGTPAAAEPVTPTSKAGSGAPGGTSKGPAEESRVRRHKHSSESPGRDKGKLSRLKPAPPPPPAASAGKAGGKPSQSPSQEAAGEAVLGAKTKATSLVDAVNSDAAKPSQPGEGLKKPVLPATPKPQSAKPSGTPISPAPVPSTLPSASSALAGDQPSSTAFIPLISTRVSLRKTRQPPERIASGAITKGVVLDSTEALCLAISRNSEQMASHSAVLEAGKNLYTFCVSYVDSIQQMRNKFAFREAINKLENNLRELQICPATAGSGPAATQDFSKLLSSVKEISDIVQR
Target sequence (Q13671 whole entry, looked up): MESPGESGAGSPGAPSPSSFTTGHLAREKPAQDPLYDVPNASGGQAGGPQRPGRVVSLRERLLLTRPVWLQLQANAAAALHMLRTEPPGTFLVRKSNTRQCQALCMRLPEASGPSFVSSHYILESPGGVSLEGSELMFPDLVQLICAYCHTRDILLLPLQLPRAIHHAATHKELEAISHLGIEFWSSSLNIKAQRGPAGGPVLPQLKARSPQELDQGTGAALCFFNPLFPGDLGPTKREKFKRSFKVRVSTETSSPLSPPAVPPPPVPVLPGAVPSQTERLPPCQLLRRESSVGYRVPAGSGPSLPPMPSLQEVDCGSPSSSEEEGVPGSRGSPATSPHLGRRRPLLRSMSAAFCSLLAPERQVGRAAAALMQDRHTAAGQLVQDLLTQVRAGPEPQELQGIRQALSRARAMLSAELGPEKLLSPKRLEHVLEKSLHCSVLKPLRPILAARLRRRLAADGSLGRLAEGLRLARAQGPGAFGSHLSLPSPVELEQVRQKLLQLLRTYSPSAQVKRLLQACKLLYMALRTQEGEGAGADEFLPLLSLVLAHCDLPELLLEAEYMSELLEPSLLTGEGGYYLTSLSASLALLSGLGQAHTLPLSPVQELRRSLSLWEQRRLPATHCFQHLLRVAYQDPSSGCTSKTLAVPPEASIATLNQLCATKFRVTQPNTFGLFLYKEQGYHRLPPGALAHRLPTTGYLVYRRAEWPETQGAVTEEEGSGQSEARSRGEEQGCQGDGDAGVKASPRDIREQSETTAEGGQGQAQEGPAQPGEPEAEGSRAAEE
MBD2 inh: blocks human MBD2 binding to methylated DNA. AID 686964. 0.31% of 370,000 active. TR-FRET, MBD2 binding to methylated oligonucleotide. Q9UBB5. inhibition, % at 4.4 µM; in the data active = inhibition above about 13%
Rin1-Abl confirm: confirmation of inhibitors of human Rin1-Abl interaction; shares compounds with Rin1 Abl inh; TR-FRET Rin1-Abl binding, purified proteins; inhibition, % at 7.35 µM; 49% of 1,300 active; AID 602124; in the data active = inhibition above about 6.5%
GFP quench-1: counter-screen for Rin1-Abl inhibitors: GFP fluorescence quenchers; shares compounds with Rin1 Abl inh; inhibitors/quenchers counterscreen; inhibition, % at 6.75 µM; 8.5% of 1,300 active; in the data active = inhibition above about 6.5%;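 also: ABL1-eGFP fusion protein alone without its partner RIN1-SBP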
GFP quench DR: quenches GFP in dose response, Rin1-Abl counter-screen; shares compounds with Rin1 Abl inh; GFP fluorescence interference/quenching counterscreen; IC50, µM; 230 tested, under 10 active; AID 602182;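 also: ABL1-eGFP fusion protein alone without its RIN1 binding partner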
GFP quench-2: counter-screen for Rin1-Abl interaction inhibitors: GFP fluorescence quenching; AID 602397; IC50, µM; GFP fluorescence quenching counterscreen, biochemical; 25 tested, under 10 active; shares compounds with Rin1 Abl inh
A number is an active result; 0 = inactive; - = no result given. Unless noted, no rule for the calls is given here.

SMILES	LEDGF integ inh	TDP2 absorb	UHRF1 binding	Rin1 Abl inh	MBD2 inh	Rin1-Abl confirm	GFP quench-1	others
CC[C@]12c3[nH]c4ccc(OC)cc4c3CCN1C(=O)C(CC(=O)NCCCN(C)C)C[C@@H]2C(=O)N1CCN(C(=O)c2ccco2)CC1 (some centres not stated)	0	0	0	21.1	0	22.2	0	GFP quench DR=0
CCC[C@H]1[C@@H](NC(=O)C2CCOC2)CC[C@@]23CCCN2C(=O)CCC[C@@H]13 (some centres not stated)	0	0	0	-	0	-	-
OCC[C@@H]1C[C@@H](O)[C@H](O)[C@@]2(Cc3ccccc3CO2)O1	0	0	0	8.9	0	0	0
Cc1nnc(SCc2nc3ccccc3[nH]2)s1	0	0	0	18.0	0	29.3	0	GFP quench DR=0
c1ccc2c(c1)c1cccc3ccc4cccc2c4c31	0	0	0	8.2	0	0	0
COc1ccc(CC(=O)N/N=C/c2cccn2-c2ccc([N+](=O)[O-])cc2)cc1OC	0	0	0	0	0	-	-
COc1ccc(CC(=O)Nc2ccc(S(=O)(=O)N3CCCCC3)cc2)cc1OC	0	0	0	10	0	6.7	0
CNC(=O)C[C@H]1C(=O)N(Cc2ccccc2)C[C@@H]1Cc1ccccc1	0	0	0	8.2	0	0	0
Cc1ccc(-c2cc(-c3ccccc3)nc(Cl)n2)cc1	0	0	0	0	0	-	-
COc1ccc(CCNc2cc(=O)[nH]c(N)n2)cc1	-	-	-	23.9	-	52.2	0	GFP quench DR=0;GFP quench-2=0
Cc1ccc(NC(=O)Cn2cc(C=O)c3ccccc32)cc1	0	0	0	0	0	-	-
CCCCN1C(=O)NC2NC(=O)NC21 (configuration not stated)	0	0	0	96.7	0	98.7	0	GFP quench DR=0
CC(=O)OCC(=O)C12OC(C)(C)OC1CC1C3CC=C4CC(O)CCC4(C)C3CCC12C (configuration not stated)	0	0	0	12	0	0	0
CCOc1cccc(-c2nn3c(-c4cccc(C)c4)nnc3s2)c1	0	0	0	-	0	-	-
O=C(OC12CCCN(C1)/C(=C/c1cccc(Cl)c1)C2)C1CCCCC1 (configuration not stated)	0	0	0	-	0	-	-
COc1ccc(CNC(=O)O[C@H]2CC[C@@]34CCCN3C(=O)CCC[C@H]4[C@H]2C)cc1OC	0	0	0	-	0	-	-
O=C(NCCc1ccc(Cl)cc1)c1cccc(NC2=NC3CS(=O)(=O)CC3S2)c1 (configuration not stated)	0	0	0	8.4	0	8.0	0
COC(=O)COc1cccc(NC(=O)COc2ccccc2)c1	0	0	0	7.5	0	0	0
NC(=O)c1sc2nc3c(c(-c4ccco4)c2c1N)CCCC3	0	0	0	0	0	-	-
CCOc1ccc(/C=N/NC(=O)c2cc(-c3ccco3)nc3ccccc23)cc1	0	0	0	0	0	-	-
Cc1ccc(F)cc1C(=O)N1CCCC(c2nc(-c3cccs3)no2)C1 (configuration not stated)	0	0	0	-	0	-	-
Cc1ccc(-n2c(SCc3cccc(F)c3)nc3ccccc3c2=O)cc1	0	0	0	-	0	-	-
COc1ccccc1OCc1ccc(C(=O)N(C)C)o1	0	0	0	0	0	-	-
Cn1cnc2c1c(=O)n(Cc1cccc(F)c1)c(=O)n2C	0	0	0	0	0	-	-
C[C@@H]1CCCCO[C@@H](CN(C)S(=O)(=O)c2ccccc2)[C@@H](C)CN([C@H](C)CO)C(=O)c2cc(NS(=O)(=O)c3ccc(F)cc3)ccc2O1	0	0	0	51.1	0	59.9	0	GFP quench DR=0
SMILES	LEDGF integ inh	TDP2 absorb	UHRF1 binding	Rin1 Abl inh	MBD2 inh	Rin1-Abl confirm	GFP quench-1	others
CCn1cc(C(=O)NCC(OC)OC)c(=O)c2cc(S(=O)(=O)N(C)C3CCCCC3)ccc21	0	0	0	0	0	-	-
CCC[C@H]1CN(Cc2ccccc2)C(=O)[C@@H]1CC(=O)NC	0	0	0	0	0	-	-
Cc1ccc(C(C)NC(=O)C23CC4CC(CC(C4)C2)C3)cc1 (configuration not stated)	0	0	0	6.0	0	0	0
C[C@@H]1[C@@H](O)C[C@]2(C[C@@H](O)c3ccccc3O2)O[C@H]1c1ccccc1	0	0	0	-	0	-	-
S=C(NCCCN1CCOCC1)Nc1ccc(Cl)cc1	0	0	0	0	0	-	-
COc1ccc(C2c3[nH]c4ccccc4c3C[C@H]3C(=O)N(C4CCN(Cc5ccccc5)CC4)CC(=O)N23)cc1OC (some centres not stated)	0	0	0	10	0	8.2	0
O=[N+]([O-])c1ccc(N=Nc2ccc(O)cc2O)cc1	0	0	0	0	0	-	-
O=C(Nc1ccc(Cl)c(C(F)(F)F)c1)C1Cc2c(-c3ccccc3)ccnc2O1 (configuration not stated)	0	0	0	0	0	-	-
CC(=O)NS(=O)(=O)c1ccc(NS(=O)(=O)c2ccc(F)cc2)cc1	0	0	0	5.8	0	0	0
COc1cc(C2NC(=O)NC(C)=C2C(=O)OCC2CCCCC2)ccc1O (configuration not stated)	0	0	0	0	0	-	-
COc1ccc(CNC(=O)C2(C)Cc3c(-c4cccc(C(N)=O)c4)ccnc3O2)cc1OC (configuration not stated)	0	0	0	11	0	7.2	0
CC(C)NC(=O)C1CCN(c2cncnc2)CC1	0	0	0	-	0	-	-
CC(C)(C)c1ccc(S(=O)(=O)NCC2CCN(C(=O)C(=O)c3cccs3)CC2)cc1	0	0	0	-	0	-	-
O=C(CCn1c(=O)[nH]c2ccccc2c1=O)NCCSCc1ccccc1	0	0	0	0	0	-	-
Cc1ccc(CCNC(=O)c2ccc(NC3=NC4CS(=O)(=O)CC4S3)cc2)cc1 (configuration not stated)	0	0	0	8.5	0	9.3	0
COc1ccc(NC(=O)CSc2nc(N)cc(=O)[nH]2)cc1S(=O)(=O)N1CCCCC1	0	0	0	11	0	7.7	0
COc1ccc(C(C(=O)N(C)C2CCCC2)N(Cc2ccc(F)cc2)C(=O)c2ncn[nH]2)cc1OC (configuration not stated)	0	0	0	-	0	-	-
